Reference: ChEMBL document CHEMBL1124498
Where “and” joins values, the source holds several entries; their conditions need not be identical. Equal entries are not always repeated. One block for each compound: values may come before it.

How the values were obtained:
[1] = molecular target: T1, Aldehyde dehydrogenase, mitochondrial (Rattus norvegicus) (UniProt P11884); assay: Inhibition of class II aldehyde dehydrogenase in vitro in intact rat liver mitochondria assayed by nmol of acetaldehyde oxidized/min.mg of protein
T1 sequence (whole entry): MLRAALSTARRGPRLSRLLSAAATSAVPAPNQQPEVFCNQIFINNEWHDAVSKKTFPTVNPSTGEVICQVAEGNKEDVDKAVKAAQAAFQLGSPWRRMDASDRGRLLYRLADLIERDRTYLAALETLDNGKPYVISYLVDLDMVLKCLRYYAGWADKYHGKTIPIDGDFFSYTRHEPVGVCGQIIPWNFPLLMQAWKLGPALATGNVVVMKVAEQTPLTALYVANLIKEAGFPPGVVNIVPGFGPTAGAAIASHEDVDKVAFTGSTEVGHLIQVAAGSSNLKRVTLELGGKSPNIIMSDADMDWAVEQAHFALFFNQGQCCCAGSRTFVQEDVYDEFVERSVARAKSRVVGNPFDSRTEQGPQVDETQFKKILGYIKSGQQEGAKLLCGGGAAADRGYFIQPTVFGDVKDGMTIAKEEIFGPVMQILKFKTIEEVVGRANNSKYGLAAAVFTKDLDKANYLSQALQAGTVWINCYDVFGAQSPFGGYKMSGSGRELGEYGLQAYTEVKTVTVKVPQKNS
How it was run: (§1)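 Mitochondria from overnight-fasted male rats (200–250 g). Preincubated 5 min at 37 °C, then acetaldehyde (200 nmol) added for 5 min. Quenched with cold HClO4; acetaldehyde loss read by head-space GC; Lowry protein.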

[2] = molecular target: T1, Aldehyde dehydrogenase, mitochondrial (Rattus norvegicus); assay: Inhibition of class II aldehyde dehydrogenase in vitro in osmotically disrupted rat liver mitochondria assayed by nmol of acetaldehyde oxidized/min.mg of protein
How it was run: (§2)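 Liver mitochondria from overnight-fasted male rats (200–250 g), osmotically disrupted by leaving sucrose out of the medium. Preincubated 5 min at 37 °C, then acetaldehyde (200 nmol) added for 5 min. HClO4 quench; head-space GC; Lowry protein.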

[3] = molecular target: T1, Aldehyde dehydrogenase, mitochondrial (Rattus norvegicus); assay: Percent inhibition of class II aldehyde dehydrogenase in vitro in osmotically disrupted rat liver mitochondria; conditions: concentration not given here; how it was run: as §2
[4] = molecular target: T1, Aldehyde dehydrogenase, mitochondrial (Rattus norvegicus); assay: Percent inhibition of class II aldehyde dehydrogenase in vitro in intact rat liver mitochondria; conditions: concentration not given here; how it was run: as §1
[5] = tested on: aldehyde dehydrogenase (Saccharomyces cerevisiae); assay: In vitro inhibition of yeast aldehyde dehydrogenase; set-up: concentration or dose not given beside the values; conditions: concentration not given here
[6] = tested on: aldehyde dehydrogenase (Saccharomyces cerevisiae); assay: In vitro inhibition of yeast aldehyde dehydrogenase is evaluated by the formation of NADH
Saccharomyces cerevisiae [7] = assay: Inhibition of yeast […] is evaluated by formation by NADH in vitro at 10 uM concentration of compound
How it was run: (§3)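 Commercial yeast AlDH (0.074 IU) was preincubated 10 min at 0 °C with test agent added in acetone, in 100 mM potassium phosphate pH 7.4 containing 1.0 mM NAD+. Concentration is the final level in this primary mix. A 20-µL aliquot went into 0.5 mM NAD+, 1.0 mM EDTA, 30% glycerol, 80 mM potassium phosphate pH 8.0; reaction started with benzaldehyde (0.6 µmol); NADH read at 340 nm.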

Saccharomyces cerevisiae [8] = assay: Inhibition of yeast aldehyde dehydrogenase is evaluated by formation by NADH in vitro at 10 uM concentration of compound; how it was run: as §3
Saccharomyces cerevisiae [9] = assay: In vitro inhibition of yeast […] at 1 uM concentration of compound
Saccharomyces cerevisiae [10] = assay: In vitro inhibition of yeast […] at 100 uM concentration of compound
Saccharomyces cerevisiae [11] = assay: In vitro inhibition of yeast aldehyde dehydrogenase at 100 uM concentration of compound; how it was run: as §3
Saccharomyces cerevisiae [12] = assay: In vitro inhibition of yeast […] is evaluated by the formation of NADH at 100 uM concentration of compound; how it was run: as §3

SMILES: CCCNC(=O)N(C(C)(C)C)S(=O)(=O)c1ccc(Cl)cc1
inhibition [5]: 100%
ALDH activity (NADH formation rate) [6]: 0 nM/min

SMILES: CCCCN=C=O
AIDH activity (Saccharomyces cerevisiae [7]): 11.2 nM/min
AIDH activity (Saccharomyces cerevisiae [8]): 0.2 nM/min
inhibition (Saccharomyces cerevisiae [9]): 20.8%
inhibition (Saccharomyces cerevisiae [10]): 98.9%
inhibition (Saccharomyces cerevisiae [11]): 100%
AIDH activity (Saccharomyces cerevisiae [12]): 0 nM/min

SMILES: O=C=NC1CCCCC1
AIDH activity (Saccharomyces cerevisiae [7]): 12.4 nM/min
AIDH activity (Saccharomyces cerevisiae [8]): 0.5 nM/min
inhibition (Saccharomyces cerevisiae [9]): 12.1%
inhibition (Saccharomyces cerevisiae [10]): 96.5%
inhibition (Saccharomyces cerevisiae [11]): 100%
AIDH activity (Saccharomyces cerevisiae [12]): 0 nM/min

SMILES: CCCNC(=O)N(C(C)C)S(=O)(=O)c1ccc(Cl)cc1
inhibition [5]: 100%
ALDH activity (NADH formation rate) [6]: 0 nM/min

SMILES: CCCN(C)C(=O)NS(=O)(=O)c1ccc(Cl)cc1
inhibition [5]: 0%
ALDH activity (NADH formation rate) [6]: 15 nM/min

SMILES: CCN(C(=O)NC(C)(C)C)S(=O)(=O)c1ccc(Cl)cc1
inhibition [5]: 97.3%
ALDH activity (NADH formation rate) [6]: 2.7 nM/min

SMILES: CCCN=C=O
inhibition (Saccharomyces cerevisiae [9]): 8.8%
inhibition (Saccharomyces cerevisiae [10]): 100% and 98.5%
AIDH activity (Saccharomyces cerevisiae [12]): 0 nM/min

More lines, now with the values ahead:

AIDH activity [1]: 28.3 nM/min
AlDH activity [2]: 73.8 nmol/min/mg
inhibition [3]: 0%
inhibition [4]: 0%
SMILES: CCCNC(=O)NS(=O)(=O)c1ccc(Cl)cc1

inhibition [5]: 100%
ALDH activity (NADH formation rate) [6]: 0 nM/min
SMILES: CCCNC(=O)N(CC(C)(C)C)S(=O)(=O)c1ccc(Cl)cc1

inhibition [5]: 100%
ALDH activity (NADH formation rate) [6]: 0 nM/min
SMILES: CCCNC(=O)N(CC(C)C)S(=O)(=O)c1ccc(Cl)cc1

AIDH activity [1]: 13.4 nM/min
AIDH activity [2]: 19 nM/min
inhibition [5]: 99.6%
ALDH activity (NADH formation rate) [6]: 0.6 nM/min
inhibition [3]: 73.7%
inhibition [4]: 48.9%
SMILES: CCCNC(=O)N(C)S(=O)(=O)c1ccc(Cl)cc1

inhibition [5]: 91.1%
ALDH activity (NADH formation rate) [6]: 1.3 nM/min
SMILES: CCCNC(=O)N(CCC)S(=O)(=O)c1ccc(Cl)cc1

inhibition [5]: 1.4%
ALDH activity (NADH formation rate) [6]: 14.6 nM/min
SMILES: CCCOC(=O)N(CC)S(=O)(=O)c1ccc(Cl)cc1

inhibition [5]: 100%
ALDH activity (NADH formation rate) [6]: 0 nM/min
SMILES: CCCCN(C(=O)NCCC)S(=O)(=O)c1ccc(Cl)cc1

inhibition [5]: 98.6%
ALDH activity (NADH formation rate) [6]: 1.4 nM/min
SMILES: CCCNC(=O)N(CC)S(=O)(=O)c1ccc(Cl)cc1
